The term IC50 denotes the concentration that inhibits the measured activity by half.

The experiment has as its system E. coli BW25113 ΔtolC growth inhibition, OD615. Put plainly: growth inhibitors of E. coli tolC mutant, dose response, strain BW25113 ΔtolC::kan (AID 617). The method in brief:
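System – E. coli BW25113 ΔtolC::kan bacteria · Input – inoculum from 1:1000-diluted 1.5 h subculture · Buffer or medium – LB plus kanamycin · Compound – serial dilution series of compound · Timing – bacterial growth with compound for 20 h, 37 °C · Measured by – OD615 · Read-out basis – growth-inhibition IC50 from four-parameter logistic curve, bounds set to 0% and 100% · Benchmarks – chloramphenicol 30 µM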
In the case of `CC1=C(C#N)c2nc(N)c(C#N)c(C)c2/C1=C\c1ccccc1`, the IC50 was 3.05 µM. Under `O=C(NCc1ccco1)c1cc2sccc2n1Cc1ccccc1` stands 14.4 µM; under `Cc1ccc(-c2nnc(N3CCN(c4ccccn4)CC3)c3ccccc23)cc1`, 4.28 µM. To `Cc1ccsc1C(=O)Nc1nnc(-c2ccco2)o1` belongs 3.92 µM; to `O=C(Nc1nc(-c2ccccc2)ns1)c1cccs1`, 28.4 µM; to `Cc1ccc2nc(NC(=O)CNS(=O)(=O)c3ccc(Br)s3)sc2c1`, 47.7 µM.

As to `COCc1nnc(NC(=O)c2ccc(S(=O)(=O)N(C)c3ccccc3)cc2)o1`, the IC50 was 6.56 µM. To `Cc1ccc(S(=O)(=O)c2nc(Nc3nccs3)sc2Cl)cc1` belongs 2.48 µM; to `O=C(Nc1ccc(CN2CCOCC2)cc1)c1ccc(-c2ccc(Br)cc2)o1`, 30.4 µM. Under `O=C(Oc1ccc2ccccc2c1Cl)N1CCCC1` stands 23.2 µM; under `O=C(CN1CCN(c2nc(-c3ccc(F)cc3)cs2)CC1)NCc1ccc2c(c1)OCO2`, 11.1 µM.

On to `Cn1cc(SCC(=O)Nc2nc3ccccc3s2)c2ccccc21`, for which the IC50 is 9.23 µM.

`O=C(CSc1nnc(Cc2ccccc2)n1Cc1ccco1)NC12CC3CC(CC(C3)C1)C2`: the IC50 is 61.8 µM.

With `O=C1CN(C(=O)c2ccc(Br)o2)C(c2ccccc2)c2cc(Cl)ccc2N1` (centres undefined), the IC50 was 15.6 µM.

For the origin of these results see PubChem BioAssay AID617 (SRMLSC, 2007).
